CHOP inh: inhibitors of CHOP induction in ER stress response; inhibition, % at 10 µM; 220,000 compounds, 3.8% hits; CHO-K1 CHOP-promoter luciferase, tunicamycin-induced, 15-18 h;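 active = compounds that reduced the stress-induced luciferase reporter signal by more than about 70% of percent inhibition, limit read from the data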
TbMetRS inhib: Trypanosoma brucei MetRS inhibition; purified T. brucei MetRS, ATP depletion, Kinase-Glo luminescence; inhibition, % at 11.9 µM; 360,000 compounds, 0.4% hits;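 active = inhibition above a per-plate cutoff of the control wells' mean inhibition plus 3 SD, cut at about 5.5% in these data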
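Material: parasite MetRS enzyme / Replication: singlicate, one well per compound / Signal: luminescence of leftover ATP / Schedule: 2 h aminoacylation at 25 °C after 15 min preincubation / Medium: HEPES-MgCl2-KCl buffer plus DTT, spermine, BSA, pyrophosphatase / Doses: 11.9 µM single point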
V-ATPase pH: yeast V-ATPase proton transport regulation by pHLuorin; response, % at 10 µM; S. cerevisiae, pHLuorin cytosolic pH fluorescence; 350,000 compounds, 0.37% hits; AID 504577; in the data active = response mostly above about 7.3%, no sharp cut-off; inactive = mostly below about 5.4%; note: actives read high
XBP1 UPR activ: activators of adaptive arm of unfolded protein response (XBP1); 330,000 compounds, 0.33% hits; activation, % at 20 µM; CHO-XBP1 luciferase reporter, IRE1-XBP1 UPR activation, luminescence; percent of tunicamycin response, DMSO as zero; AID 463104;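 active = versus positive control, 20 µM dose yields 30% or more activation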
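Assay system: CHO-XBP1 luciferase reporter cells; Schedule: 6 h treatment, 37 °C; Detection: glow luminescence from Steady-Glo reagent; Benchmarks: high control tunicamycin 10 µg/mL final, low control DMSO vehicle only.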
UPR CHOP act: activators of apoptotic arm of unfolded protein response (CHOP). 330,000 compounds, 0.34% hits. CHO-CHOP luciferase reporter, UPR activation, luminescence; percent of tunicamycin response over DMSO baseline. activation, % at 10 µM;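 active = at 10 µM dose, activation of 40% or more, normalized to positive control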
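Assay system: CHO-CHOP cells, stable luciferase reporter of PERK-eIF2a-CHOP signalling / Buffer or medium: F12 plus 10% serum / Compound dosing: one dose, 10 µM in 0.5% DMSO / Times: 6 h compound treatment, 37 °C / Technique: luciferase luminescence / Read-out: % reporter activation, DMSO baseline versus tunicamycin full activation / Benchmarks: tunicamycin and DMSO controls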
CHOP inh conf: confirmation of CHOP induction inhibitors. shares compounds with CHOP inh. CHO-CHOP promoter luciferase reporter, tunicamycin-induced, luminescence. inhibition, % at 10 µM. 2,100 compounds, 45% hits;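 active = mean of three repeat readings of reporter signal inhibition above a set limit, cut at about 70% in these data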
Hits are given with their value; . = inactive; / = no result given; ! = repeats disagree. This excerpt belongs to a sample that is enriched for hits.

SMILES	CHOP inh	TbMetRS inhib	V-ATPase pH	XBP1 UPR activ	UPR CHOP act	CHOP inh conf
CCN(/C=N/c1sc2c(c1C#N)CCCCC2)CC	.	.	.	.	.	/
c1ccc(CN2CCC3CC2c2c3cccc2N2CCOCC2)cc1 (stereo not drawn)	/	.	/	/	/	/
CCCOc1ccc(N2C(=O)CC(SCCc3nc4ccccc4[nH]3)C2=O)cc1 (stereo not drawn)	.	.	.	.	.	/
Cc1ccc(C(=O)CSc2nnc(N)s2)c(C)c1	.	.	.	.	.	/
Cc1cc(NC(=O)NC2(C(F)(F)F)Oc3ccc(Cl)cc3O2)no1 (stereo not drawn)	99	.	.	.	.	114
CC(C)OC(=O)c1cc(NC(=S)Nc2ccc([N+](=O)[O-])cc2)cc(C(=O)OC(C)C)c1	75	.	.	.	.	/
COCCCNC(=O)CC1C[C@H](C(=O)N2CCOCC2)[C@@]2(C)c3[nH]c4ccc(OC)cc4c3CCN2C1=O (stereo partly drawn)	/	.	.	.	.	/
Cc1ccc(/C=C2/SC(=S)N(CCCC(=O)Nc3ccc(O)cc3)C2=O)cc1	94	.	.	.	.	/
CCNC(=S)N/N=C/c1cc(Br)cc(Br)c1OC	102	.	.	.	.	80
Clc1ccc(N=c2ssnc2Cl)cc1	.	.	.	.	.	/
CCC1(C)Cc2ccccc2-c2nc(NN)[nH]c(=O)c21 (stereo not drawn)	/	.	.	.	.	/
CN(CC(=O)Nc1ccccc1Cl)C(=O)CCSc1ccc(F)cc1	/	.	.	.	.	/
COc1ccc(-c2nc(NC(=O)Cn3c(=O)oc4ccccc43)sc2C)cc1	.	.	.	.	.	/
O=C1CC(c2ccccc2)CC(O)=C1C=Nc1cccc(Cl)c1 (stereo not drawn)	102	.	.	.	.	76
CC(/C=N/n1c(COc2ccccc2)n[nH]c1=S)=C\c1ccccc1	111	.	.	.	.	.
COc1ccc2nc(NC(=O)Nc3ccccc3)sc2c1	.	.	.	.	.	/
CC1(C)C(C=C(Cl)Cl)C1C(=O)Nc1ccc([N+](=O)[O-])cc1 (stereo not drawn)	104	/	/	/	/	.
S=C(Nc1ccc(Cl)cc1)c1nc2ccccc2s1	.	.	.	.	.	/
C/C(=N\Nc1ccccn1)c1ccc(S(=O)(=O)NCc2ccco2)cc1	.	.	.	.	.	/
O=C1C(N2CCOCC2)=C(n2nnc3ccccc32)C(=O)c2ccccc21	/	.	.	.	.	95
CC(=O)O[C@H]1C(=O)[C@@]2(C)C([C@H](OC(=O)c3ccccc3)[C@]3(O)C[C@H](OC(=O)[C@H](O)[C@@H](NC(=O)c4ccccc4)c4ccccc4)C(C)=C1C3(C)C)[C@]1(OC(C)=O)CO[C@@H]1C[C@@H]2O (stereo partly drawn)	88	/	/	/	/	/
O=S(=O)(N/N=C1/CC(c2ccccc2)Oc2ccccc21)c1ccc(Br)cc1 (stereo not drawn)	94	.	.	.	.	/
Cc1ccc2c(c1)[nH]c1c(N3CCN(Cc4ccccc4)CC3)ncnc12	/	.	.	.	.	/
COc1ccc(-c2cc3c(o2)CCCC3OCCN2CCOCC2)cc1 (stereo not drawn)	/	.	/	/	/	/
Cc1ccc2nc(N3CCN(C)CC3)c(C#N)cc2c1	.	.	.	.	.	/
SMILES	CHOP inh	TbMetRS inhib	V-ATPase pH	XBP1 UPR activ	UPR CHOP act	CHOP inh conf
O=C(Nc1cccc(F)c1)N(Cc1ccc(Cl)cc1)CC(O)C(F)(F)F (stereo not drawn)	109	.	.	.	.	104
Cc1nn(-c2ccc(C(F)(F)F)cn2)c(C)c1Oc1ccccc1O	100	.	.	.	.	102
Cc1ccc(S(=O)(=O)CCC(=O)OCC(=O)N2CCN(c3ccccc3)CC2)cc1	/	.	.	.	.	/
O=C(Nc1nc2ccccc2n1Cc1ccc(Cl)cc1)c1ccco1	103	.	.	.	.	.
CN(CC(=O)Nc1cccc(F)c1)CC(=O)Nc1cccc(S(N)(=O)=O)c1	.	.	.	.	.	/
Cc1ccc(NC(=O)c2ccccc2)cc1	.	.	.	.	.	/
COc1ccccc1NCC(O)Cn1c2ccccc2c2ccccc21 (stereo not drawn)	100	.	.	.	.	.
